Hits are enriched below; roughly 3% of the tested compounds scored in any of these assays.
GC-B act = GC-B (human) receptor activation | HEK293-GC-B cells, CNP EC30, cGMP TR-FRET; 0% at EC30 CNP, 100% saturating CNP | activation, % at 10 µM | 370,000 compounds, 0.11% hits;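 active means activation at 10 µM reaching about 35% in either raw or pattern-adjusted values, limit read from the data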
GASC-1 inh = human JMJD2C demethylase inhibition; Q9H3R0; GST-JMJD2C(1-420) H3K9me3 demethylation, DELFIA europium; inhibition, % at 2.35 µM; 330,000 compounds, 0.069% hits;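 active means more than half of a compound's replicate wells show inhibition beyond 50%, single wells judged on their own value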;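 further: signal counts dimethyl H3K9 product captured on neutravidin plate; 0% = median of DMSO wells and 100% = 0.3 times that DMSO median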
GRIN3A LBD mod = modulates the human NR3A ligand-binding domain; NR3A LBD differential scanning fluorimetry, Tm shift; 0% = protein alone, 100% = glycine-bound protein; Tm shift relative to glycine control, % at 25 µM; 340,000 compounds, 2.5% hits; AID 1259313;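 active means melting temperature shift of at least 10% of the positive control shift, at one fixed dose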
NPR1 activator = GC-A (human) enzyme activation; 370,000 compounds, 0.14% hits; AID 1671463; HEK293 GC-A cells, cGMP TR-FRET, EC30 ANP; 0% at EC30 ANP, 100% saturating ANP; activation, % at 10 µM; P16066; in the data active means activation above about 40%
Target sequence (P16066 whole entry, looked up): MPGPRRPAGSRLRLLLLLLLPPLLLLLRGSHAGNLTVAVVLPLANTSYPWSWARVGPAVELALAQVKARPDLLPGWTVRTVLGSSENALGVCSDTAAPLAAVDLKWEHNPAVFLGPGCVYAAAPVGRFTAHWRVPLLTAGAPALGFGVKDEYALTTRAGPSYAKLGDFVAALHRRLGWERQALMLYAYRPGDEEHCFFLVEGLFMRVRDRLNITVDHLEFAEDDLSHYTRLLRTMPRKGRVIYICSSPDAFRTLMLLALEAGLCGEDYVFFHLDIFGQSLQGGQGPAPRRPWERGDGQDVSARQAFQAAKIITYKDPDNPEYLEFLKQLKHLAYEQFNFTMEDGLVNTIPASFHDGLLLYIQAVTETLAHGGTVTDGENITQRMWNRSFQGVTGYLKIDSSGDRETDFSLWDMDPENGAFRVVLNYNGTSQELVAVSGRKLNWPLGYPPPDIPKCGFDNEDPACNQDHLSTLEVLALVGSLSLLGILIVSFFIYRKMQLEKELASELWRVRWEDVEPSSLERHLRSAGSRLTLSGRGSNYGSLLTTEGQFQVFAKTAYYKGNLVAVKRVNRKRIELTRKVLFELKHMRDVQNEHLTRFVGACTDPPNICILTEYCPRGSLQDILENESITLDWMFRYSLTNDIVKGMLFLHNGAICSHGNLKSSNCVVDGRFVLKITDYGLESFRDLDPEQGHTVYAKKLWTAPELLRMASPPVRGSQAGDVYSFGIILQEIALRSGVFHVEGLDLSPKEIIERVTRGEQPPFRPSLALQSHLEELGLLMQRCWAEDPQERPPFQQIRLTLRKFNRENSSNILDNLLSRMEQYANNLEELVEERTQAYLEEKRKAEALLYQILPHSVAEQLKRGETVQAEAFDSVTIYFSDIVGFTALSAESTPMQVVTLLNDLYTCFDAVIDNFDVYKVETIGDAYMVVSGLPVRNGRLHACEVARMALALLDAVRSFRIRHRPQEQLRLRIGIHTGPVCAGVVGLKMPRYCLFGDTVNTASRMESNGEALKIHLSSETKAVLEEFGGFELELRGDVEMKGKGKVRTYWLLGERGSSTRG
Hep lipid drop = hepatic lipid droplet formation modulation; AID 1656; inhibition, % at 6.5 µM; AML12 mouse hepatocytes, oleate lipid droplets, BODIPY imaging; 240,000 compounds, 0.4% hits;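 active means lipid droplet intensity inhibited by at least 50%, with more than 500 cells counted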
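Assay system: AML12 mouse liver cells | Compound: 6.5 µM single-point dosing | Schedule: Overnight exposure | Technique: Fluorescence imaging, 20x objective, two fields per well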
aDG glyco up = alpha-DG glycosylation activation | Pro5-aDG cells, alpha-DG glycosylation AlphaScreen (IIH6); 0% Pro5, 100% B10-LARGE cell signal | activation, % at 10 µM | AID 624168 | 360,000 compounds, 0.22% hits;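 active means activation of at least 8% versus controls, or a plate z-score of at least 8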;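 further: Pro5 are CHO cells carrying HIG-tagged alpha-DG that lacks glycosylation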
* hit, by the source's call.

How did COC(=O)c1cc2c(c3c4cc(OC)ccc4n(S(=O)(=O)c4ccc(F)cc4)c13)C(=O)N(CC(C)C)C2 do in these assays?
GC-B act: -2; NPR1 activator: 0

What do the screens show for `COc1ccc(N(CC(=O)N/N=C/c2ccc(OC3CSC3)cc2)S(=O)(=O)c2ccccc2)cc1`?
GC-B act: 1; GASC-1 inh: 6; GRIN3A LBD mod: 16*; NPR1 activator: 1; Hep lipid drop: 27; aDG glyco up: 0

What do the screens show for `O=C(COc1ccccc1[N+](=O)[O-])Nc1ccc(NC(=O)c2cc3ccccc3o2)cc1`?
GC-B act: 5; GASC-1 inh: -6; GRIN3A LBD mod: 12*; NPR1 activator: -3; Hep lipid drop: 8; aDG glyco up: 0

Results for COC(=O)c1ccc(C(=O)OC)c(NC(=O)COC(=O)CC2CC3CCC2C3)c1 (stereo unspecified) ?
GC-B act: -4; GASC-1 inh: 4; GRIN3A LBD mod: 19*; NPR1 activator: -6; Hep lipid drop: 8; aDG glyco up: 0

How did CSCCC(C)N1CCC(Oc2ccc(C(=O)N3CCCC3)cc2)CC1 (stereo unspecified) do in these assays?
GC-B act: 3; GASC-1 inh: 3; GRIN3A LBD mod: 0; NPR1 activator: 0; Hep lipid drop: 12; aDG glyco up: 0

How did O=C(O)COc1ccccc1C=NNc1ccc([N+](=O)[O-])cc1S(=O)(=O)Nc1ccc(Cl)cc1 do in these assays?
GC-B act: 5; GASC-1 inh: -1; GRIN3A LBD mod: 24*; NPR1 activator: 5; aDG glyco up: 2

What do the screens show for `Cc1cc2c(cc1C)CSC(c1ccccc1O)SC2`?
GC-B act: 4; GASC-1 inh: -8; GRIN3A LBD mod: 12*; NPR1 activator: -2; Hep lipid drop: 19; aDG glyco up: 0

Results for C=CCN1[C@@H](C)COc2cc(F)ccc2S1(=O)=O ?
GC-B act: 2; NPR1 activator: 3

Results for Cc1cccc(NC(=O)c2cccc(NS(=O)(=O)c3ccc(Cl)cc3)c2)c1 ?
GASC-1 inh: -7; GRIN3A LBD mod: 12*; Hep lipid drop: 4; aDG glyco up: 0

What do the screens show for `Cc1c(NC(=O)/C(C#N)=C/c2ccc(-c3ccccc3Cl)o2)c(=O)n(-c2ccccc2)n1C`?
GC-B act: 3; GASC-1 inh: -6; GRIN3A LBD mod: 2; NPR1 activator: 17; Hep lipid drop: 17; aDG glyco up: 1

What do the screens show for `Oc1ccc2ccccc2c1C=Nn1c(-c2n[nH]c3c2CCC3)n[nH]c1=S`?
GC-B act: -5; NPR1 activator: 2

What do the screens show for `COc1cc(NC(=O)Cn2nc(C(F)(F)F)c(Br)c2C)cc([N+](=O)[O-])c1`?
GC-B act: -6; GASC-1 inh: 0; GRIN3A LBD mod: 21*; NPR1 activator: -3; Hep lipid drop: -7; aDG glyco up: 1

How did Cc1cc(N2CCN(C(=O)Oc3ccc(-c4ccccc4)cc3)CC2)c2ccccc2n1 do in these assays?
GC-B act: 2; NPR1 activator: -2

How did COc1cccc(C(=O)NCC(=O)N/N=C/c2c(C)[nH]c3ccccc23)c1 do in these assays?
GC-B act: 7; GASC-1 inh: 20; GRIN3A LBD mod: -2; NPR1 activator: -4; Hep lipid drop: 27; aDG glyco up: 4

Results for CCOC(=O)C1=CN(Cc2cccc(-c3ccc(F)cc3)c2)S(=O)(=O)N(C)C1C (stereo unspecified) ?
GC-B act: 0; GRIN3A LBD mod: 13*; NPR1 activator: -1; aDG glyco up: 0

Results for CCOC(=O)C1=C(COC(=O)c2c(OC)cccc2OC)NC(=O)NC1C (stereo unspecified) ?
GC-B act: 3; GASC-1 inh: -13; GRIN3A LBD mod: -1; NPR1 activator: -2; aDG glyco up: 0

How did CCOc1ccc(NC(=O)NC(=O)N(C(C)C)S(C)(=O)=O)cc1 do in these assays?
GC-B act: -2; GASC-1 inh: 37; GRIN3A LBD mod: 18*; NPR1 activator: -1; Hep lipid drop: 2; aDG glyco up: 0

Results for O=C(Nc1ccc(Cl)cc1)Nc1cccc2nsnc12 ?
GC-B act: 0; GASC-1 inh: -7; GRIN3A LBD mod: 21*; NPR1 activator: 11; Hep lipid drop: 8; aDG glyco up: 1

How did CCOc1ccc(-n2c(SC/C=C/c3ccccc3)nnc2-c2ccco2)cc1 do in these assays?
GC-B act: 0; NPR1 activator: 3
